Assay results as given in ChEMBL document CHEMBL1153551, “Resveratrol modulates phagocytosis of bacteria through an NF-kappaB-dependent gene program” (Antimicrob Agents Chemother, 2008).
Activity calls are given as the source filed them.

Key:
RAW264.7 [1] = assay: Inhibition of phagocytosis of FITC-conjugated Staphylococcus aureus 209P in mouse RAW264.7 cells using trypan blue staining after 40 mins by flow cytometry; format: functional, cell-based
THP-1 [2] = assay: Inhibition of phagocytosis of FITC-conjugated Staphylococcus aureus 209P in human THP1 cells assessed as reduction in ratio of number of bacterial cells to phagocytes using trypan blue staining by flow cytometry; format: functional, cell-based
Outline: (§1)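 THP-1 or RAW264.7 cells received resveratrol for 1 h serum-free, then a range of doses of heat-killed FITC-E. coli or FITC-S. aureus. Trypan blue (0.2%) quenched bound bacteria and 1% paraformaldehyde fixed the cells. Flow cytometry MFI of internalized bacteria was plotted against bacterial dose; triplicates.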

HEK293 [3] = assay: Inhibition of heat killed Staphylococcus aureus 209P-induced nuclear translocation of p65 element of NF-kappaB in HEK293 cells expressing TLR2 at 100 uM pretreated for 1 hr before 6 hrs heat killed bacterial stimulation by immunostaining method; format: cell-based; conditions: Homo sapiens
Outline: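 293/TLR2 cells on poly-L-lysine coverslips were given 100 μM resveratrol or 0.1% DMSO for 1 h, then heat-killed E. coli or S. aureus (1:100) for 6 h. Cells were fixed in methanol at −20°C for 5 min and stained with rabbit anti-p65 pAb (1 μg/ml, 45 min RT), then Alexa 594 anti-rabbit IgG. Nuclear p65 was viewed by confocal microscopy.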

RAW264.7 [4] = assay: Inhibition of phagocytosis of FITC-conjugated Escherichia coli K12 in mouse RAW264.7 cells using trypan blue staining after 40 mins by flow cytometry; format: functional, cell-based
Outline: (§2)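 Serum-free THP-1 or RAW264.7 cells were treated 1 h with resveratrol, then incubated 0, 20, 40, 60 or 80 min with heat-killed FITC-E. coli at 1:100 cell:bacterium. Outer fluorescence was quenched with 0.2% trypan blue and cells fixed in 1% paraformaldehyde. Internalized fluorescence was read as flow cytometry MFI; mean and SD of triplicates.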

THP-1 [5] = assay: Inhibition of heat killed Staphylococcus aureus 209P-induced TNF alpha production in human THP1 cells at 1 to 100 uM after 6 hrs by ELISA; format: functional, cell-based
Outline: (§3)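 THP-1 or RAW264.7 cells (1 × 10⁶/well, 16 h) were washed and pretreated 1 h with resveratrol. Serum-free stimulation with heat-killed E. coli or S. aureus at 1:100 followed for 0, 2, 4 or 6 h. TNF-α in supernatants (400 × g spin) was measured by ELISA: human kit for THP-1, mouse kit for RAW264.7. Triplicates.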

HEK293 [6] = assay: Inhibition of FSL1-induced NF-kappaB activation in HEK293 cells expressing TLR2 pretreated for 1 hr before 6 hrs-FSL1 stimulation by luciferase reporter gene assay; format: cell-based; conditions: Homo sapiens
Outline: (§4)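 293/TLR2 cells (1 × 10⁵/well) were transfected with 50 ng pNF-κB-Luc, 5 ng pRL-TK and 445 ng pcDNA3. After 24 h they were pretreated 1 h with resveratrol, then stimulated 6 h serum-free with FSL-1 (1, 10, 100 nM) or heat-killed E. coli or S. aureus (1:1, 1:10, 1:100). Dual luciferase readout, triplicates.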

THP-1 [7] = assay: Inhibition of FSL1-induced upregulation of DC-SIGN mRNA expression in human THP1 cells at 100 uM after 1 hr by RT-PCR; format: functional, cell-based
Outline: (§5)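 Serum-free THP-1 cells primed 24 h with 100 nM FSL-1 were given 100 μM resveratrol or 0.1% DMSO for 1 h. Total RNA from 5 × 10⁶ cells was reverse-transcribed with oligo(dT) and PCR-amplified for MSR1, CD36, DC-SIGN and Dectin-1 (30 cycles) with β-actin as reference (25 cycles). Products were resolved on 3% agarose with ethidium bromide.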

RAW264.7 [8] = assay: Inhibition of phagocytosis of FITC-conjugated Escherichia coli K12 in mouse RAW264.7 cells using trypan blue staining after 60 mins by flow cytometry; format: functional, cell-based; outline: as §2
HEK293 [9] = assay: Inhibition of heat killed Escherichia coli K12-induced NF-kappaB activation in HEK293 cells expressing TLR2 pretreated for 1 hr before 6 hrs heat killed bacterial stimulation by luciferase reporter gene assay; format: cell-based; conditions: Homo sapiens; outline: as §4
HEK293 [10] = assay: Inhibition of phagocytosis of heat killed FITC-conjugated Staphylococcus aureus 209P in HEK293 at 100 uM after 1 hr; format: functional, cell-based; conditions: Homo sapiens
Outline: (§6)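 293/DC-SIGN cells (5 × 10⁵/ml) were plated the day before, washed and treated 1 h with resveratrol. Heat-killed FITC-E. coli or S. aureus were added for 1 h at various cell:bacterium ratios. Trypan blue (0.2%) quenched surface fluorescence and 1% paraformaldehyde fixed the cells. Flow cytometry MFI, triplicates.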

THP-1 [11] = assay: Inhibition of FSL-1-induced increase in phagocytosis of FITC-conjugated Escherichia coli K12 in human THP1 cells using trypan blue staining after 20 mins by flow cytometry; format: functional, cell-based
Outline: (§7)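 THP-1 or RAW264.7 cells (1 × 10⁶/ml) were pretreated 24 h with FSL-1 (0, 1, 10, 100 nM), washed, then given resveratrol (10, 50, 100 μM) for 1 h serum-free. Heat-killed FITC-E. coli (1:10) or FITC-S. aureus (1:100) followed. Surface fluorescence was quenched with 0.2% trypan blue and cells fixed in 1% paraformaldehyde. Flow cytometry mean fluorescence intensity, triplicates.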

THP-1 [12] = assay: Inhibition of FSL1-induced upregulation of MSR1 mRNA expression in human THP1 cells at 100 uM after 1 hr by RT-PCR; format: functional, cell-based; outline: as §5
THP-1 [13] = assay: Inhibition of phagocytosis of FITC-conjugated Escherichia coli K12 in human THP1 cells using trypan blue staining after 20 mins by flow cytometry; format: functional, cell-based; outline: as §2
HEK293 [14] = assay: Inhibition of phagocytosis of heat killed FITC-conjugated Escherichia coli K12 in HEK293 at 100 uM by after 1 hr; format: functional, cell-based; conditions: Homo sapiens; outline: as §6
THP-1 [15] = assay: Inhibition of heat killed Escherichia coli K12-induced TNF alpha production in human THP1 cells at 1 to 100 uM after 6 hrs by ELISA; format: functional, cell-based; outline: as §3
THP-1 [16] = assay: Inhibition of phagocytosis of FITC-conjugated Staphylococcus aureus 209P in human THP1 cells using trypan blue staining after 80 mins by flow cytometry; format: functional, cell-based
THP-1 [17] = assay: Inhibition of FSL-1-induced increase in phagocytosis of FITC-conjugated Escherichia coli K12 in human THP1 cells assessed as reduction in number of cells phagocytosing bacteria per cell after 1 hr by CLSM; format: functional, cell-based
Outline: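 THP-1 cells (1 × 10⁶/ml) were held 24 h with or without 100 nM FSL-1, washed, then given 100 μM resveratrol or 0.1% DMSO for 1 h. Heat-killed FITC-E. coli (1:100) was added for 1 h, cells were stained with concanavalin A, fixed in 3% paraformaldehyde and imaged by confocal microscopy. Readouts: particles per cell among 3,500 cells; % cells with bacteria per field (>100 cells), 25 fields.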

THP-1 [18] = assay: Inhibition of FSL-1-induced increase in phagocytosis of FITC-conjugated Staphylococcus aureus 209P in human THP1 cells using trypan blue staining after 20 mins by flow cytometry; format: functional, cell-based; outline: as §7
RAW264.7 [19] = assay: Inhibition of phagocytosis of FITC-conjugated Escherichia coli K12 in mouse RAW264.7 cells using trypan blue staining after 20 mins by flow cytometry; format: functional, cell-based; outline: as §2
RAW264.7 [20] = assay: Inhibition of heat killed Staphylococcus aureus 209P-induced TNF alpha production in mouse RAW264.7 cells at 1 to 100 uM after 6 hrs by ELISA; format: functional, cell-based; outline: as §3
RAW264.7 [21] = assay: Inhibition of phagocytosis of FITC-conjugated Staphylococcus aureus 209P in mouse RAW264.7 cells assessed as reduction in ratio of number of bacterial cells to phagocytes using trypan blue staining by flow cytometry; format: functional, cell-based; outline: as §1

Measured: Activity

Oc1ccc(/C=C/c2cc(O)cc(O)c2)cc1
active: RAW264.7 [1] Dose-dependent effect | THP-1 [2] | HEK293 [3] | RAW264.7 [4] Dose-dependent effect | THP-1 [5] | HEK293 [6] Dose-dependent effect | THP-1 [7] | RAW264.7 [8] Dose-dependent effect | HEK293 [9] | HEK293 [10] Dose-dependent effect | THP-1 [11] Dose-dependent effect | THP-1 [12] | THP-1 [13] Dose-dependent effect | HEK293 [14] Dose-dependent effect | THP-1 [15] | THP-1 [16] Dose-dependent effect | THP-1 [17] | THP-1 [18] Dose-dependent effect | RAW264.7 [19] Dose-dependent effect | RAW264.7 [20] | RAW264.7 [21]
